What was measured:
RAW264.7 [1] = assay: Inhibition of LPS-induced TNFalpha production in mouse RAW264.7 cells assessed as TNFalph activity at 30 uM by ELISA relative to untreated control; format: functional; parameters: scale not given: the % may be the effect or the level left
Outline: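 RAW 264.7 cells were cultured and exposed to compound at 30 μM together with LPS. TNF-α protein in the culture medium was quantified by a mouse TNF-α-specific ELISA and expressed as % of the appropriate control. Values are mean ± S.E.M., n = 3, with Student's t-test (P<0.05 significant).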

[2] = Toxicity against mouse RAW264.7 cells assessed as cell viability at 30 uM by Cell titer 96 squeous one solution cell proliferation assay untreated control; format: cell-based; conditions: read-out: Activity
Outline: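 Viability of RAW 264.7 cells given 30 μM compound with LPS was read by CellTiter 96 Aqueous One tetrazolium dye formation, with absorbance at 490 nm. Results are % change in O.D. versus the appropriate control, mean ± S.E.M., n = 3, with Student's t-test (P<0.05 significant).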

RAW264.7 [3] = assay: Inhibition of LPS-induced TNFalpha production in mouse RAW264.7 cells assessed as TNFalph activity at 30 uM by ELISA relative to thalidomide; format: functional
Outline: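 LPS-stimulated RAW 264.7 cells were treated at 30 μM, and TNF-α in the medium was measured by mouse TNF-α ELISA as % of vehicle control (n = 3). Fold activity relative to thalidomide = (100 − compound TNF-α % control)/(100 − thalidomide TNF-α % control).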

Compound | Activity (RAW264.7 [1]) | viability at 30 µM [2] | fold change (FC) (RAW264.7 [3])
O=C1CCC(N2Cc3ccccc3C2=O)C(=O)N1CSC(=S)NC1CCCCC1 (stereo unspecified) | 55% | 103% | 45
N=C1N/C(=N\C2CCC(=O)NC2=O)c2ccccc21 (stereo unspecified) | 61% | 116% | 39
N=C1c2ccccc2C(=O)N1C1CCC(=O)NC1=O (stereo unspecified) | 67% | 84% | 33
O=C1CCC(N2C(=O)c3cccnc3C2=O)C(=O)N1 (stereo unspecified) | 104% | 95% | -4
O=C1CCC(N2Cc3ccccc3C2=O)C(=O)N1CN1C(=S)CCCC1=S (stereo unspecified) | 63% | 94% | 37
O=C1CCC(N2Cc3ccccc3C2=O)C(=O)N1CSC(=S)N1CCCCC1 (stereo unspecified) | 96% | 112% | 4
O=C1CCC(N2Cc3ccccc3C2=O)C(=O)N1CN1C(=O)c2ccccc2C1=O (stereo unspecified) | 88% | 98% | 12
O=C1CCC(N2S(=O)(=O)c3ccccc3S2(=O)=O)C(=O)N1 (stereo unspecified) | 55% | 109% | 45
O=C1CCCC(=O)N1CN1C(=O)CCC(N2Cc3ccccc3C2=O)C1=O (stereo unspecified) | 79% | 102% | 21
O=C1CCC(N2Cc3ccccc3C2=O)C(=O)N1CN1C(=S)c2ccccc2C1=S (stereo unspecified) | 52% | 82% | 48
O=C1CCC(N2C(=O)c3ccncc3C2=O)C(=O)N1 (stereo unspecified) | 96% | 96% | 4
Nc1cccc2c1CN(C1CCC(=O)NC1=O)C2=O (stereo unspecified) [LENALIDOMIDE] | 109% | 106% | -9
